eIF4E-4G inh: inhibitors of eIF4E and eIF4G interaction in translation initiation; P63073+Q04637; TR-FRET eIF4E-eIF4GI(517-606) binding, 2 h; inhibition, % at 21.7 µM; 220,000 compounds, 0.37% hits; AID 782;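 further: 0% = full FRET control wells and 100% = background wells lacking eIF4GI fragment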
14-3-3 Bad PPI: disrupts binding of bovine 14-3-3 zeta to phospho-Bad peptide | TR-FRET 14-3-3zeta/Dy647-pBad peptide displacement, 1 h | inhibition, % at 21.7 µM | 220,000 compounds, 0.71% hits;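 active means inhibition above about 70%, limit read from the data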;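 further: 0% = full 14-3-3 plus peptide FRET controls and 100% = background without 14-3-3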
Hck-Nef inh: human Hck-Nef kinase inhibition. inhibition, % at 20 µM. Recombinant Hck-YEEI plus Nef, Z-Lyte FRET kinase assay. AID 463187. 220,000 compounds, 0.68% hits. P08631;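 active means Hck-Nef kinase inhibition above about 50%, limit read from the data; inactive means inhibition below that limit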;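 further: 0% = DMSO with Hck plus Nef and 100% = Hck alone without Nef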
Target sequence (P08631 whole entry, looked up): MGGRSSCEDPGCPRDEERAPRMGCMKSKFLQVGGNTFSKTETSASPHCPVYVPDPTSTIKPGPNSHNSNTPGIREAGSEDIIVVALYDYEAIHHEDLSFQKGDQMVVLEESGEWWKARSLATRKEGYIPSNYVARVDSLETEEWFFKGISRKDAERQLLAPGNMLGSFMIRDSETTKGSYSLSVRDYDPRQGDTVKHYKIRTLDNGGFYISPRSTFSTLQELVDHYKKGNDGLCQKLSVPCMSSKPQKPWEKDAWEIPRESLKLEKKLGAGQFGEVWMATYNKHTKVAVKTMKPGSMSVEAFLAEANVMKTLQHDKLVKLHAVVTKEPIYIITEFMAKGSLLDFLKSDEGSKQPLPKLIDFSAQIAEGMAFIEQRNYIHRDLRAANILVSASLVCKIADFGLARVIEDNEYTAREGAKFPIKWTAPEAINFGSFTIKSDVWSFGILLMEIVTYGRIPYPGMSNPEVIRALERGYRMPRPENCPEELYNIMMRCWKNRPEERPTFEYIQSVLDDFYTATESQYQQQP
Diaphorase act: counter-screen for diaphorase-based assays: diaphorase activators and chemical reducers. Diaphorase/resazurin coupled assay, resorufin fluorescence, 16 min; hits give high values; 1 = vehicle wells, 0 = NADH-free wells. activation factor at 20 µM. 190,000 compounds, 0.005% hits. AID 1229;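 active means diaphorase activity raised at least twofold by the compound at 20 µM; inactive means activation factor below 2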
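Material: purified diaphorase enzyme from Clostridium kluyveri / Medium: HEPES pH 7.4 buffer with MgCl2 and Tween 20 / Schedule: enzyme reaction of 16 min at room temperature / Measured by: resorufin fluorescence, excitation 544 nm, emission 590 nm / Evaluation: rise in resorufin formation, marking diaphorase activation or chemical reduction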
p47phox inh: blocks human p47phox regulatory protein of NADPH oxidases. AID 1274. inhibition, % at 24.7 µM. 220,000 compounds, 0.53% hits. p47phox/p22phox peptide binding, fluorescence polarization, 2 h. P14598;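 further: 0% = p47phox with labelled peptide and 100% = labelled peptide alone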
Hck-Nef confirm: Hck-Nef kinase inhibition, confirmation. Recombinant Hck-YEEI:Nef, Z-Lyte FRET kinase assay. 1,300 compounds, 28% hits. shares compounds with Hck-Nef inh. calls only at 10 µM. AID 463188;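 active means average inhibition of at least 50%, with Z-scores no higher than 3 in both the phospho-tyrosine peptide and fluorescence counterscreens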
An asterisk follows results filed as active; i = inactive; / = not tested or not shown; + = active, no number. In the library only some 2% were active in any assay of this set; here they are far more common.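 How the source made its calls, unless noted: active means inhibition above about 30% (limit read from the data); inactive means the rest.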

SMILES	eIF4E-4G inh	14-3-3 Bad PPI	Hck-Nef inh	Diaphorase act	p47phox inh	Hck-Nef confirm
COc1ccc(C2=CC3=C(Br)C(=O)C(C)(OC(=O)C4CCCC4)C(=O)C3=CO2)cc1 (configuration not stated)	3.7	11.1	82.1*	/	-11.8	+
COc1ccc(OC)c(NC(=O)Cn2cc(C#N)c3cc(Br)ccc32)c1	-18.7	13.6	69.4*	0.9	3.7	i
CC(Sc1ccc2nnc(-c3ccc(F)cc3)n2n1)C(=O)O (configuration not stated)	13.7	9.2	-1.6	0.5	23.4	/
CN(C)c1nnnn1-c1ccccc1Oc1ncc(C(F)(F)F)cc1Cl	0.5	-2.6	11.3	1	2.4	/
COc1ccc(/C=C(\C#N)C(=O)NCC(c2ccc(F)cc2)N2CCOCC2)cc1 (configuration not stated)	-0.4	-5.6	10.4	/	-7.9	/
Cc1ccccc1-n1nnnc1SCC(=O)NCC1CCCO1 (configuration not stated)	0.3	7.4	16.4	1.1	3.6	/
CCc1cc2ccc(C)cc2nc1SCC(=O)Nc1cc(C)on1	1.1	1.8	18.4	0.9	2.6	/
Cc1ccc(C)c(NC(=O)c2cnn3ccccc23)c1	-2.8	9.7	67.3*	0.9	3.2	+
COCCN1CCC(CNCc2cn(-c3cc(C)ccc3C)nc2-c2ccccc2)C1 (configuration not stated)	-1.3	11.4	20.7	1.2	-10.5	/
CCOc1cccc(NC(=O)C2CC(=O)N(c3ccc(F)cc3)C2)c1 (configuration not stated)	-2.6	-5.2	17.4	0.9	-19.0	/
COc1ccc(/C=N/n2c(C)nc3c([nH]c4ccccc43)c2=O)cc1CN1CCCC(C)(C)C1	-3.3	-5.4	55.6*	/	-8.1	i
O=C(N/N=C/c1coc2ccccc2c1=O)c1cn(-c2ccccc2)nc1-c1ccccc1	-2.5	6.5	39.3	0.8	-16.4	/
N#Cc1c(NC2CCCCC2)nc(-c2ccco2)c2c1CCCC2	-1.4	-14.3	0.5	0.9	-30.8	/
CC1(c2ccccc2)CC(C)(C)N2C(=O)/C(=C3\SC(=S)NC3=O)c3cccc1c32 (configuration not stated)	27.7	18.3	93.8*	0.6	13.9	+
COc1ccc(NS(=O)(=O)c2ccc(N3CCOCC3)c(NC(=O)c3cccc(F)c3)c2)cc1	-5.0	11.9	-45.1	0.8	50.5*	/
CC1(C)CC(=O)C2=C(C1)c1c(ccc3ccccc13)NC2c1cc([N+](=O)[O-])cc([N+](=O)[O-])c1O (configuration not stated)	0.7	2.6	51.4*	0.6	-19.4	+
Cn1c2ccccc2c(=O)c2c(=O)n(-c3ccccc3)c(C3CCCCC3)nc21	12.8	0.1	7.4	0.8	-2.6	/
CCOC(=O)c1c(OCCO)nn(-c2ccccc2)c1N	-3.5	-1.5	7.1	1	-5.3	/
CCOc1ccc(N/C(N)=N/c2nc(CSc3nnnn3-c3ccccc3)cc(=O)[nH]2)cc1	-0.8	2.4	-13.4	/	2.4	/
CCOC(=O)C1=C(C)C(c2ccccc2O)NC(=O)N1 (configuration not stated)	0.5	5.9	56.6*	0.9	-6.5	i
CC(CO)(CO)NCc1ccc(-c2ccccc2)cc1	4.3	10.3	-1.0	1	8.7	/
COc1ccc(C2C(C(=O)c3ccccc3)N3c4ccccc4C=CC3C2[N+](=O)[O-])cc1 (configuration not stated)	4.0	-18.9	-1.6	1	-11.9	/
O=c1/c(=C\c2cc([N+](=O)[O-])cc([N+](=O)[O-])c2O)sc2nc3ccccc3n12	30.4*	75.0*	70.8*	0.5	-76.2	+
C=CCCc1ccc(C#N)c(SCc2c(C(=O)OCC)c3cc(OC(C)=O)c(Br)cc3n2C)n1	-0.1	-12.5	1.4	1.2	-71.9	/
O=C(CCCN1C(=O)/C(=C/c2ccco2)SC1=S)Nc1cccc(C(=O)O)c1	3.2	6.2	81.7*	/	-36.0	i
SMILES	eIF4E-4G inh	14-3-3 Bad PPI	Hck-Nef inh	Diaphorase act	p47phox inh	Hck-Nef confirm
C=C(C)Cn1c(C2CC(=O)N(Cc3ccccc3)C2)nc2ccccc21 (configuration not stated)	/	/	/	0.8	/	/
Oc1ccc(/C=N/NC(=S)Nc2cccnc2)c(O)c1O	57.6*	72.2*	100.0*	/	-41.9	+
Cc1ccc(CNC(=O)Cc2ccc(-n3cccc3)cc2)cc1	1.8	-12.9	6.0	1	-18.1	/
CCN1/C(=C\C=C2\C(=O)N(C)C(=S)N2C)Sc2ccccc21	0.7	0.0	71.6*	0.8	-87.7	i
COc1ccc(NC2c3ncccc3C(=O)N2Cc2ccccc2)c(OC)c1 (configuration not stated)	-1.2	24.8	8.3	0.8	1.8	/
CC(C)(C)c1cc(-c2csc(Nc3ccccc3)[n+]2Cc2ccc(C(=O)O)cc2)cc(C(C)(C)C)c1O	11.3	42.0	76.3*	/	-11.0	i
COc1cc(/C=C/[N+](=O)[O-])ccc1OCc1cccc(C(=O)O)c1	6.6	63.2	62.2*	0.6	-3.1	i
CC(=O)Nc1ccc(N2C(=O)c3ccc(C(=O)Nc4nnc(SCc5ccc(F)cc5)s4)cc3C2=O)cc1	6.7	17.1	86.2*	1.1	-10.8	i
Cc1ccc(NC(=O)c2ccc(CNc3c(N4CCC(C)CC4)c(=O)c3=O)cc2)cc1	-10.5	-3.5	17.0	/	-5.8	/
Cc1c(C(=O)C(=O)N2CC=C(c3ccccc3)CC2)c2ccccc2n1C	-2.5	7.3	-1.6	0.6	-59.2	/
O=C(Nc1ccc2c(c1)OCCO2)c1cc(-c2ccccn2)nc2ccc(Br)cc12	1.7	-12.2	78.1*	1.3	-31.5	i
CC(=O)n1cc(Nc2ccc([N+](=O)[O-])cc2)c2ccccc21	-0.8	18.9	107.6*	1	-16.9	i
Cn1c(C(=O)NCC2CCCO2)cc2c(=O)n3ccccc3nc21 (configuration not stated)	0.4	18.7	28.4	0.9	-5.7	/
CCOC(=O)C1CCCN(Cc2ccc3c(c2)OCO3)C1 (configuration not stated)	-1.2	75.1*	-22.5	1	-8.0	/
Cn1c(=O)[nH]c(=O)c2c1nc(N/N=C/c1ccncc1)n2Cc1ccc(Cl)cc1	-6.8	-4.0	22.3	/	-7.0	/
COc1ccc(N=Cc2c(O)n(-c3cccc(C)n3)c(=O)c3ccccc23)cc1	4.7	2.4	-1.3	0.8	-6.7	/
NN1C(=O)/C(=C\c2ccco2)SC1=S	0.4	1.6	77.7*	/	-9.6	i
c1ccc(COc2ccc(CNCc3cccnc3)cc2)cc1	2.6	11.1	10.8	1	-0.4	/
Nc1nn2cc(-c3ccccc3)nc2c2ccccc12	4.2	1.7	50.5*	0.8	-17.9	+
CC(C)C[C@H](CO)Nc1nc(Nc2cccc(Cl)c2)c2ncn(C(C)C)c2n1	-1.3	-5.7	105.8*	/	-10.6	+
Cc1ccc(NC2=C(Cl)C(=O)c3ccccc3C2=O)cc1	-0.3	-0.9	-0.2	0.8	-15.5	/

Source: PubChem
